Experimental data reported in ChEMBL document CHEMBL2177062, “Bile acid-based 1,2,4-trioxanes: synthesis and antimalarial assessment” (J Med Chem, 2012).
Active and inactive are the calls of the source. No cut-off for these calls is given here.

System: Plasmodium yoelii nigeriensis
Experiment: Antimalarial activity in multidrug-resistant Plasmodium yoelii nigeriensis infected Swiss mouse assessed as disease cure at 48 mg/kg, po two devided dose daily for 4 days by 28 day survival assay
Type: functional, organism-based
Set-up: dose 48 mg/kg
Conditions: not given
Outline: (§1)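 Swiss mice of either sex (20 2 g) inoculated ip with 1 × 10⁶ MDR P. yoelii nigeriensis (chloroquine-, mefloquine-, halofantrine-resistant) parasites on day 0. Five mice per dose. Oral dosing in groundnut oil (0.1 mL per dose) from day 0 to 3, as two divided doses daily. Thin blood smears on day 4, then twice weekly to day 28. Mice without patent infection by day 28 scored cured; % protection = fraction of mice cured. β-arteether as positive control.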

| SMILES | Activity |
| --- | --- |
| C=C(c1ccc(F)cc1)[C@@H]1CO[C@@]2(CC[C@@]3(C)[C@H](CC[C@@H]4[C@@H]3CC[C@]3(C)[C@@H](C(C)=O)CC[C@@H]43)C2)OO1 (relative stereo; form 2) | Active |
| C=C(c1ccc(Cl)cc1)[C@@H]1CO[C@@]2(CC[C@@]3(C)[C@H](CC[C@@H]4[C@@H]3CC[C@]3(C)[C@@H](C(C)=O)CC[C@@H]43)C2)OO1 (relative stereo; form 2) | Active |
| C=C(c1ccccc1)[C@@H]1CO[C@@]2(CC[C@@]3(C)[C@H](CC[C@@H]4[C@@H]3CC[C@]3(C)[C@@H](C(C)=O)CC[C@@H]43)C2)OO1 (relative stereo; form 2) | Active |
| C=C(c1ccc(F)cc1)[C@@H]1CO[C@@]2(CC[C@@]3(C)[C@H](CC[C@@H]4[C@@H]3CC[C@]3(C)[C@@H](C(C)=O)CC[C@@H]43)C2)OO1 (relative stereo; form 1) | inactive |

System: Plasmodium yoelii nigeriensis
Experiment: Antimalarial activity in multidrug-resistant Plasmodium yoelii nigeriensis infected Swiss mouse assessed as suppression of parasitaemia at 96 mg/kg, po two devided dose daily for 4 days
Type: functional
Conditions: 96 mg/kg
Outline: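 Swiss mice of either sex (20 2 g) inoculated ip with 1 × 10⁶ MDR P. yoelii nigeriensis parasites on day 0. Five mice per dose, given oral doses in groundnut oil from day 0 to 3, twice daily. Parasitaemia read from thin blood smears on day 4. Suppression = [(C − T)/C] × 100 versus untreated controls. 100% means no parasites seen in 50 oil-immersion fields.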

| SMILES | Activity [%] |
| --- | --- |
| C=C(c1ccc(F)cc1)[C@@H]1CO[C@@]2(CC[C@@]3(C)[C@H](CC[C@@H]4[C@@H]3CC[C@]3(C)[C@@H]([C@H](C)C(C)=O)CC[C@@H]43)C2)OO1 (relative stereo; form 2) | 100 |
| C=C(c1ccccc1)[C@@H]1CO[C@@]2(CC[C@@]3(C)[C@H](CC[C@@H]4[C@@H]3CC[C@]3(C)[C@@H](O)CC[C@@H]43)C2)OO1 (relative stereo; form 1) | 69.36 |
| C=C(c1ccc(F)cc1)[C@@H]1CO[C@@]2(CC[C@@]3(C)[C@H](CC[C@@H]4[C@@H]3CC[C@]3(C)[C@@H]([C@H](C)CCC(=O)OC)CC[C@@H]43)C2)OO1 (relative stereo; form 2) | 33.13 |
| C=C(c1ccc(Br)cc1)[C@@H]1CO[C@@]2(CC[C@@]3(C)[C@H](CC[C@@H]4[C@@H]3CC[C@]3(C)[C@@H]([C@H](C)C(C)=O)CC[C@@H]43)C2)OO1 (relative stereo; form 1) | 56.73 |
| C=C(c1ccc(Br)cc1)[C@@H]1CO[C@@]2(CC[C@@]3(C)[C@H](CC[C@@H]4[C@@H]3CC[C@]3(C)[C@@H](C(C)=O)CC[C@@H]43)C2)OO1 (relative stereo; form 2) | 89.78 |
| C=C(c1ccc(Cl)cc1)[C@@H]1CO[C@@]2(CC[C@@]3(C)[C@H](CC[C@@H]4[C@@H]3CC[C@]3(C)[C@@H]([C@H](C)C(C)=O)CC[C@@H]43)C2)OO1 (relative stereo; form 2) | 34.65 |
| C=C(c1ccc(Br)cc1)[C@@H]1CO[C@@]2(CC[C@@]3(C)[C@H](CC[C@@H]4[C@@H]3CC[C@]3(C)[C@@H]([C@H](C)CCC(=O)OC)CC[C@@H]43)C2)OO1 (relative stereo; form 1) | 64.31 |
| C=C(c1ccccc1)[C@@H]1CO[C@@]2(CC[C@@]3(C)[C@H](CC[C@@H]4[C@@H]3CC[C@]3(C)[C@@H](C(C)=O)CC[C@@H]43)C2)OO1 (relative stereo; form 1) | 79.89 |
| C=C(c1ccc(Cl)cc1)[C@@H]1CO[C@@]2(CC[C@@]3(C)[C@H](CC[C@@H]4[C@@H]3CC[C@]3(C)[C@@H](C(C)=O)CC[C@@H]43)C2)OO1 (relative stereo; form 1) | 90.98 |
| C=C(c1ccc(F)cc1)[C@@H]1CO[C@@]2(CC[C@@]3(C)[C@H](CC[C@@H]4[C@@H]3CC[C@]3(C)[C@@H]([C@H](C)C(C)=O)CC[C@@H]43)C2)OO1 (relative stereo; form 1) | 86.26 |
| C=C(c1ccccc1)[C@@H]1CO[C@@]2(CC[C@@]3(C)[C@H](CC[C@@H]4[C@@H]3CC[C@]3(C)[C@@H]([C@H](C)CCC(=O)OC)CC[C@@H]43)C2)OO1 (relative stereo; form 1) | 20.6 |
| C=C(c1ccc(Cl)cc1)[C@@H]1CO[C@@]2(CC[C@@]3(C)[C@H](CC[C@@H]4[C@@H]3CC[C@]3(C)[C@@H]([C@H](C)CCC(=O)OC)CC[C@@H]43)C2)OO1 (relative stereo; form 2) | 45.23 |
| C=C(c1ccccc1)[C@@H]1CO[C@@]2(CC[C@@]3(C)[C@H](CC[C@@H]4[C@@H]3CC[C@]3(C)[C@@H]([C@H](C)CCC(=O)OC)CC[C@@H]43)C2)OO1 (relative stereo; form 2) | 43.56 |
| C=C(c1ccc(Br)cc1)[C@@H]1CO[C@@]2(CC[C@@]3(C)[C@H](CC[C@@H]4[C@@H]3CC[C@]3(C)[C@@H](O)CC[C@@H]43)C2)OO1 (relative stereo; form 1) [listing 1 of 2 here] | 76.52 |
| C=C(c1ccccc1)[C@@H]1CO[C@@]2(CC[C@@]3(C)[C@H](CC[C@@H]4[C@@H]3CC[C@]3(C)[C@@H]([C@H](C)C(C)=O)CC[C@@H]43)C2)OO1 (relative stereo; form 2) | 100 |
| C=C(c1ccc(Cl)cc1)[C@@H]1CO[C@@]2(CC[C@@]3(C)[C@H](CC[C@@H]4[C@@H]3CC[C@]3(C)[C@@H]([C@H](C)C(C)=O)CC[C@@H]43)C2)OO1 (relative stereo; form 1) | 100 |
| C=C(c1ccc(Br)cc1)[C@@H]1CO[C@@]2(CC[C@@]3(C)[C@H](CC[C@@H]4[C@@H]3CC[C@]3(C)[C@@H]([C@H](C)C(C)=O)CC[C@@H]43)C2)OO1 (relative stereo; form 2) [listing 1 of 2 here] | 41.83 |
| C=C(c1ccc(Br)cc1)[C@@H]1CO[C@@]2(CC[C@@]3(C)[C@H](CC[C@@H]4[C@@H]3CC[C@]3(C)[C@@H]([C@H](C)CCC(=O)OC)CC[C@@H]43)C2)OO1 (relative stereo; form 2) [listing 1 of 2 here] | 18.57 |
| C=C(c1ccc(Cl)cc1)[C@@H]1CO[C@@]2(CC[C@@]3(C)[C@H](CC[C@@H]4[C@@H]3CC[C@]3(C)[C@@H]([C@H](C)CCC(=O)OC)CC[C@@H]43)C2)OO1 (relative stereo; form 1) | 56.02 |
| C=C(c1ccc(F)cc1)[C@@H]1CO[C@@]2(CC[C@@]3(C)[C@H](CC[C@@H]4[C@@H]3CC[C@]3(C)[C@@H]([C@H](C)CCC(=O)OC)CC[C@@H]43)C2)OO1 (relative stereo; form 1) | 45.31 |
| C=C(c1ccccc1)[C@@H]1CO[C@@]2(CC[C@@]3(C)[C@H](CC[C@@H]4[C@@H]3CC[C@]3(C)[C@@H]([C@H](C)C(C)=O)CC[C@@H]43)C2)OO1 (relative stereo; form 1) | 94.31 |

System: Plasmodium yoelii nigeriensis
Experiment: Antimalarial activity in multidrug-resistant Plasmodium yoelii nigeriensis infected Swiss mouse assessed as disease cure at 96 mg/kg, po two devided dose daily for 4 days by 28 day survival assay
Type: functional
Conditions: not given
Outline: as §1

| SMILES | Activity |
| --- | --- |
| C=C(c1ccc(F)cc1)[C@@H]1CO[C@@]2(CC[C@@]3(C)[C@H](CC[C@@H]4[C@@H]3CC[C@]3(C)[C@@H]([C@H](C)C(C)=O)CC[C@@H]43)C2)OO1 (relative stereo; form 2) | 60% |
| C=C(c1ccc(F)cc1)[C@@H]1CO[C@@]2(CC[C@@]3(C)[C@H](CC[C@@H]4[C@@H]3CC[C@]3(C)[C@@H](C(C)=O)CC[C@@H]43)C2)OO1 (relative stereo; form 2) | Active |
| C=C(c1ccc(Cl)cc1)[C@@H]1CO[C@@]2(CC[C@@]3(C)[C@H](CC[C@@H]4[C@@H]3CC[C@]3(C)[C@@H](C(C)=O)CC[C@@H]43)C2)OO1 (relative stereo; form 2) | Active |
| C=C(c1ccccc1)[C@@H]1CO[C@@]2(CC[C@@]3(C)[C@H](CC[C@@H]4[C@@H]3CC[C@]3(C)[C@@H](C(C)=O)CC[C@@H]43)C2)OO1 (relative stereo; form 2) | Active |
| C=C(c1ccccc1)[C@@H]1CO[C@@]2(CC[C@@]3(C)[C@H](CC[C@@H]4[C@@H]3CC[C@]3(C)[C@@H]([C@H](C)C(C)=O)CC[C@@H]43)C2)OO1 (relative stereo; form 2) | 60% |
| C=C(c1ccc(Br)cc1)[C@@H]1CO[C@@]2(CC[C@@]3(C)[C@H](CC[C@@H]4[C@@H]3CC[C@]3(C)[C@@H](O)CC[C@@H]43)C2)OO1 (relative stereo; form 1) [listing 2 of 2 here] | inactive |
| C=C(c1ccc(Br)cc1)[C@@H]1CO[C@@]2(CC[C@@]3(C)[C@H](CC[C@@H]4[C@@H]3CC[C@]3(C)[C@@H]([C@H](C)C(C)=O)CC[C@@H]43)C2)OO1 (relative stereo; form 2) [listing 2 of 2 here] | inactive |
| C=C(c1ccc(Br)cc1)[C@@H]1CO[C@@]2(CC[C@@]3(C)[C@H](CC[C@@H]4[C@@H]3CC[C@]3(C)[C@@H]([C@H](C)CCC(=O)OC)CC[C@@H]43)C2)OO1 (relative stereo; form 2) [listing 2 of 2 here] | inactive |
